Measured values reported in ChEMBL document CHEMBL3797184, “Benzo[d]thiazol-2-yl(piperazin-1-yl)methanones as new anti-mycobacterial chemotypes: Design, synthesis, biological evaluation and 3D-QSAR studies” (Eur J Med Chem, 2016).
Values after ≈ are worked out from the molar mass of the structure shown.

How the values were obtained:
[1] = system: Mycobacterium tuberculosis; test: Antitubercular activity against Mycobacterium tuberculosis H37Rv ATCC 27294 after 28 days by two-fold serial dilution method; format: functional; conditions: for MIC: Mycobacterium tuberculosis, H37Rv ATCC 27294, 672 h
Procedure, shortened: (§1)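 NCCLS-recommended agar dilution run in triplicate against H37Rv ATCC 27294. Two-fold dilutions (50.0 to 0.4 µg/mL) in Middlebrook 7H11 agar with OADC. Inoculum came from fresh 7H11/OADC slants, adjusted to 1 mg/mL wet weight in 0.05% Tween 80 saline and diluted 10^-2 (~10^7 cfu/mL). 5 µL was spotted per tube, incubated at 37 °C and read at 28 days as MIC.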

[2] = system: Mycobacterium tuberculosis; test: Antitubercular activity against Mycobacterium tuberculosis clinical isolate by BACTEC 460 TB method; format: functional
[3] = Cytotoxicity against mouse RAW264.7 cells at 50 ug/ml after 72 hrs by MTT assay; format: cell-based; conditions: read-out: INH
[4] = Therapeutic index, ratio of cytotoxicity against mouse RAW264.7 cells to antitubercular activity against Mycobacterium tuberculosis H37Rv ATCC 27294; format: cell-based; conditions: read-out: TI
[5] = system: Mycobacterium tuberculosis; test: Antitubercular activity against Mycobacterium tuberculosis […] by microplate Alamar blue assay; format: functional
[6] = system: Mycobacterium tuberculosis; test: Antitubercular activity against Mycobacterium tuberculosis; format: functional; procedure, shortened: as §1

Compound	MIC [1] [µM]	-logMIC [1]	cytotoxicity at 72 h, 50 ug/ml [3] [%]	other results
CCOC(=O)c1nc2ccccc2s1	121 (≈ 25 µg/mL)	–	–	–
O=C(c1nc2ccccc2s1)N1CCSCC1	94.6 (≈ 25 µg/mL)	–	–	–
Cc1c(CN2CCN(C)CC2)cc(-c2ccc(Cl)cc2)n1-c1ccc(Cl)cc1	–	–	–	MIC [2]: 1.5 µg/mL (≈ 3.62 µM)
O=C(c1nc2cc(Cl)ccc2s1)N1CCN(c2cnccn2)CC1	17.4 (≈ 6.25 µg/mL)	4.76	54.9	–
O=C(c1nc2ccccc2s1)N1CCN(c2ccncc2)CC1	9.63 (≈ 3.12 µg/mL)	5.02	62	–
O=C(c1nc2cc(Cl)ccc2s1)N1CCN(C(c2ccccc2)c2ccccc2)CC1	1.74 (≈ 0.78 µg/mL)	5.76	52.9	–
COc1ccc(N2CCN(C(=O)c3nc4ccccc4s3)CC2)cc1	35.4 (≈ 12.5 µg/mL)	4.45	–	–
CC(=O)c1ccc(N2CCN(C(=O)c3nc4ccccc4s3)CC2)cc1	4.27 (≈ 1.56 µg/mL)	5.37	62.3	–
CCOC(=O)c1nc2cc(Cl)ccc2s1	12.9 (≈ 3.13 µg/mL)	–	37.4	–
COc1ccccc1N1CCN(C(=O)c2nc3cc(Cl)ccc3s2)CC1	8.06 (≈ 3.13 µg/mL)	5.09	63.4	–
CC(=O)c1ccc(N2CCN(C(=O)c3nc4cc(C(F)(F)F)ccc4s3)CC2)cc1	14.4 (≈ 6.25 µg/mL)	4.84	30.6	–
COc1ccccc1N1CCN(C(=O)c2nc3ccccc3s2)CC1	8.84 (≈ 3.12 µg/mL)	5.05	53.4	–
O=C(c1nc2ccccc2s1)N1CCN(c2ccccc2)CC1	4.82 (≈ 1.56 µg/mL)	5.32	67.2	–
COc1ccccc1N1CCN(C(=O)c2nc3cc(C(F)(F)F)ccc3s2)CC1	59.3 (≈ 25 µg/mL)	–	–	–
O=C(c1nc2cc(C(F)(F)F)ccc2s1)N1CCOCC1	2.47 (≈ 0.781 µg/mL)	–	24.6	selectivity ratio [4]: > 60
O=C(c1nc2cc(Cl)ccc2s1)N1CCOCC1	22.1 (≈ 6.25 µg/mL)	–	26.1	–
CCOC(=O)c1nc2cc(C(F)(F)F)ccc2s1	22.7 (≈ 6.25 µg/mL)	–	29.1	–
O=C(c1nc2cc(C(F)(F)F)ccc2s1)N1CCN(c2ccccc2)CC1	31.9 (≈ 12.5 µg/mL)	–	–	–
O=C(c1nc2cc(Cl)ccc2s1)N1CCN(c2ccccc2)CC1	17.5 (≈ 6.25 µg/mL)	4.76	41.2	–
O=C(c1nc2cc(C(F)(F)F)ccc2s1)N1CCN(c2ccncc2)CC1	7.96 (≈ 3.12 µg/mL)	5.1	17.5	–
COc1ccc(N2CCN(C(=O)c3nc4cc(C(F)(F)F)ccc4s3)CC2)cc1	7.42 (≈ 3.13 µg/mL)	5.13	19.4	–
CC(=O)c1ccc(N2CCN(C(=O)c3nc4cc(Cl)ccc4s3)CC2)cc1	3.9 (≈ 1.56 µg/mL)	5.41	30.8	–
CN1CCN(C(=O)c2nc3cc(C(F)(F)F)ccc3s2)CC1	19 (≈ 6.25 µg/mL)	4.72	12.6	–

Compound	MIC [1] [µM]	-logMIC [1]	cytotoxicity at 72 h, 50 ug/ml [3] [%]	other results
O=C(c1nc2cc(C(F)(F)F)ccc2s1)N1CCCCC1	39.8 (≈ 12.5 µg/mL)	–	–	–
CC(=O)N1CCN(C(=O)c2nc3cc(C(F)(F)F)ccc3s2)CC1	4.37 (≈ 1.56 µg/mL)	5.36	20.2	–
CN1CCN(C(=O)c2nc3cc(Cl)ccc3s2)CC1	84.5 (≈ 25 µg/mL)	–	–	–
O=C(c1nc2ccccc2s1)N1CCCCC1	101 (≈ 25 µg/mL)	–	–	–
COc1ccc(N2CCN(C(=O)c3nc4cc(Cl)ccc4s3)CC2)cc1	8.06 (≈ 3.13 µg/mL)	5.09	42.8	–
O=C(c1nc2cc(Cl)ccc2s1)N1CCN(c2ccncc2)CC1	34.8 (≈ 12.5 µg/mL)	4.46	–	–
O=C(c1nc2cc(C(F)(F)F)ccc2s1)N1CCN(c2cnccn2)CC1	7.94 (≈ 3.12 µg/mL)	5.1	28.1	–
CN1CCN(/N=C\c2cc(C(F)(F)F)nc3c(C(F)(F)F)cccc23)CC1	–	–	–	MIC [5]: 3.56 µg/mL (≈ 9.12 µM)
CC(=O)N1CCN(C(=O)c2nc3cc(Cl)ccc3s2)CC1	38.6 (≈ 12.5 µg/mL)	4.41	–	–
CN1CCN(C(=O)c2nc3ccccc3s2)CC1	12 (≈ 3.13 µg/mL)	4.92	52.1	–
O=C(c1nc2ccccc2s1)N1CCN(c2cnccn2)CC1	19.2 (≈ 6.25 µg/mL)	4.72	65.3	–
O=C(c1nc2ccccc2s1)N1CCN(C(c2ccccc2)c2ccccc2)CC1	1.89 (≈ 0.782 µg/mL)	5.72	60.7	–
O=C(c1nc2ccccc2s1)N1CCOCC1	6.28 (≈ 1.56 µg/mL)	–	36.2	–
O=C(c1nc2cc(Cl)ccc2s1)N1CCCCC1	44.5 (≈ 12.5 µg/mL)	–	–	–
O=C(c1nc2cc(C(F)(F)F)ccc2s1)N1CCN(C(c2ccccc2)c2ccccc2)CC1	51.9 (≈ 25 µg/mL)	–	–	–
O=C(c1nc2cc(Cl)ccc2s1)N1CCSCC1	20.9 (≈ 6.25 µg/mL)	–	62.5	–
CC(C)C(NC(=O)OCC1c2ccccc2-c2ccccc21)C(=O)O/N=C1\c2ccccc2-c2c1c(N1CCN(c3ccccn3)CC1)nc1ccc(Br)cc21 (stereo not drawn)	–	–	–	MIC [6]: 1.47 µg/mL (≈ 1.82 µM)
CC(=O)N1CCN(C(=O)c2nc3ccccc3s2)CC1	5.39 (≈ 1.56 µg/mL)	5.27	48.8	–
O=C(c1nc2cc(C(F)(F)F)ccc2s1)N1CCSCC1	2.35 (≈ 0.781 µg/mL)	–	18.1	selectivity ratio [4]: > 60
CC[C@@H](CO)NCCN[C@@H](CC)CO [ETHAMBUTOL]	7.64 (≈ 1.56 µg/mL)	–	–	–
NNC(=O)c1ccncc1 [ISONIAZID]	0.72 (≈ 0.0987 µg/mL)	–	–	–
NC(=O)c1cnccn1 [PYRAZINAMIDE]	50.8 (≈ 6.25 µg/mL)	–	–	–
CO[C@H]1/C=C/O[C@@]2(C)Oc3c(C)c(O)c4c(O)c(c(/C=N/N5CCN(C)CC5)c(O)c4c3C2=O)NC(=O)/C(C)=C\C=C\[C@H](C)[C@H](O)[C@@H](C)[C@@H](O)[C@@H](C)[C@H](OC(C)=O)[C@@H]1C [RIFAMPIN]	0.24 (≈ 0.198 µg/mL)	–	–	–
